From ChEMBL document CHEMBL4842372, “Discovery of ARD-2585 as an Exceptionally Potent and Orally Active PROTAC Degrader of Androgen Receptor for the Treatment of Advanced Prostate Cancer” (J Med Chem, 2021)
Active and inactive are the calls of the source. No cut-off for these calls is given here.

Experiments:
[1] = target: T1, Protein cereblon/Androgen receptor (Homo sapiens, UniProt P10275+Q96SW2); assay: Protac activity at CRBN/AR in human MDA-PCa-2b cells assessed as reduction in AR protein level at 1 nM after 24 hrs by Western blot analysis relative to control; assay type: cell-based
How it was run: (§1)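 Western blot of AR after 24 h exposure to a concentration series in ATCC-derived cells, all with 10% FBS at 37 °C and 5% CO2: LNCaP and 22Rv1 in RPMI1640, VCaP in DMEM with Glutamax, MDA-PCa-2b in F-12K. Lysis in RIPA with protease and phosphatase inhibitors, then 4–12% SDS-PAGE and PVDF transfer. Band minus background is normalised to GAPDH.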

[2] = tested on: VCaP; assay: Antitumor activity against human VCaP cells xenografted in CB17:SCID mouse assessed as tumor growth inhibition at 40 mg/kg, po treated for 37 days relative to control; assay type: functional; conditions: 888 h, time 37 day, read-out: TGI
[3] = tested on: VCaP; assay: Antitumor activity against human VCaP cells xenografted in CB17:SCID mouse assessed as tumor growth inhibition at 10 mg/kg, po treated for 37 days relative to control; assay type: functional; conditions: 888 h, time 37 day, read-out: TGI
[4] = Drug distribution in CB17:SCID mouse xenografted with human VCaP cells assessed as prostate gland to plasma ratio at 20 mg/kg, po measured at 1 hrs by LCMS analysis; assay type: ADME, organism-based
How it was run: (§2)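 Tumor-bearing male CB17 SCID mice (VCaP xenografts) given one 20 mg/kg oral dose in 100% PEG200, three mice per time point; plasma, tumor, liver, kidney, prostate and heart taken at 1, 6 and 24 h; tissues homogenised in water/acetonitrile, protein precipitated with cold acetonitrile, drug quantified by LC–MS/MS; ratios are tissue over plasma level.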

[5] = Drug distribution in tumor of CB17:SCID mouse xenografted with human VCaP cells at 20 mg/kg, po measured at 1 hrs by LCMS analysis; assay type: ADME, organism-based, Neoplasm; conditions: read-out: Drug uptake; how it was run: as §2
[6] = target: Voltage-gated inwardly rectifying potassium channel KCNH2 (Homo sapiens, UniProt Q12809); assay: Inhibition of human ERG up to 30 uM
How it was run: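 hERG potassium channel stably expressed in HEK 293 cells; current recorded by manual patch clamp at 0.3, 1, 3, 10 and 30 μM, in duplicate, for concentration–response.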

[7] = Drug distribution in CB17:SCID mouse xenografted with human VCaP cells assessed as heart to plasma ratio at 20 mg/kg, po measured at 1 hrs by LCMS analysis; assay type: ADME, organism-based; how it was run: as §2
[8] = Drug distribution in CB17:SCID mouse xenografted with human VCaP cells assessed as tumor to plasma ratio at 20 mg/kg, po measured at 6 hrs by LCMS analysis; assay type: ADME, organism-based; how it was run: as §2
[9] = target: T1, Protein cereblon/Androgen receptor; assay: Protac activity at CRBN/AR in human 22Rv1 cells assessed as maximal AR degradation at 0.1 nM after 24 hrs by Western blot analysis relative to control; assay type: cell-based; how it was run: as §1
[10] = tested on: Protein cereblon/Androgen receptor (Homo sapiens), P10275+Q96SW2 [T878A]; assay: Protac activity at CRBN/AR T878A mutant in human LNCaP cells assessed as reduction in AR protein level at 100 nM after 3 hrs in presence of MG-132 by Western blot analysis
[11] = Drug distribution in prostate gland of CB17:SCID mouse xenografted with human VCaP cells at 20 mg/kg, po measured at 24 hrs by LCMS analysis; assay type: ADME, organism-based; conditions: read-out: Drug uptake; how it was run: as §2
[12] = Drug distribution in liver of CB17:SCID mouse xenografted with human VCaP cells at 20 mg/kg, po measured at 1 hrs by LCMS analysis; assay type: ADME, organism-based; conditions: read-out: Drug uptake; how it was run: as §2
[13] = tested on: VCaP; assay: Potency index, ratio of ARV-110 IC50 to compound IC50 for reduction in AR degradation human VCaP cells after 24 hrs by Western blot analysis; assay type: functional
[14] = Drug distribution in CB17:SCID mouse xenografted with human VCaP cells assessed as liver to plasma ratio at 20 mg/kg, po measured at 1 hrs by LCMS analysis; assay type: ADME, organism-based; how it was run: as §2
[15] = Drug distribution in heart of CB17:SCID mouse xenografted with human VCaP cells at 20 mg/kg, po measured at 6 hrs by LCMS analysis; assay type: ADME, organism-based; conditions: read-out: Drug uptake; how it was run: as §2
[16] = Drug distribution in CB17:SCID mouse xenografted with human VCaP cells assessed as heart to plasma ratio at 20 mg/kg, po measured at 6 hrs by LCMS analysis; assay type: ADME, organism-based; how it was run: as §2
[17] = Drug distribution in plasma of CB17:SCID mouse xenografted with human VCaP cells at 20 mg/kg, po measured at 1 hrs by LCMS analysis; assay type: ADME, organism-based; how it was run: as §2
[18] = Drug distribution in liver of CB17:SCID mouse xenografted with human VCaP cells at 20 mg/kg, po measured at 24 hrs by LCMS analysis; assay type: ADME, organism-based; conditions: read-out: Drug uptake; how it was run: as §2
[19] = tested on: VCaP; assay: Growth inhibition of human VCaP cells assessed as cell viability by WST-8 assay; assay type: functional, cell-based
[20] = Drug distribution in CB17:SCID mouse xenografted with human VCaP cells assessed as prostate gland to plasma ratio at 20 mg/kg, po measured at 24 hrs by LCMS analysis; assay type: ADME, organism-based; how it was run: as §2
[21] = target: T1, Protein cereblon/Androgen receptor; assay: Protac activity at CRBN/AR in human VCaP cells assessed as reduction in AR protein level at 100 nM after 3 hrs in presence of MLN4924 by Western blot analysis
[22] = Drug distribution in kidney of CB17:SCID mouse xenografted with human VCaP cells at 20 mg/kg, po measured at 6 hrs by LCMS analysis; assay type: ADME, organism-based; conditions: read-out: Drug uptake; how it was run: as §2
[23] = target: T1, Protein cereblon/Androgen receptor; assay: Protac activity at CRBN/AR in human VCaP cells assessed as reduction in AR protein level at 0.1 nM after 24 hrs by Western blot analysis relative to control; assay type: cell-based; how it was run: as §1
[24] = Drug distribution in tumor of CB17:SCID mouse xenografted with human VCaP cells at 20 mg/kg, po measured at 6 hrs by LCMS analysis; assay type: ADME, organism-based, Neoplasm; conditions: read-out: Drug uptake; how it was run: as §2
[25] = Drug distribution in CB17:SCID mouse xenografted with human VCaP cells assessed as heart to plasma ratio at 20 mg/kg, po measured at 24 hrs by LCMS analysis; assay type: ADME, organism-based; how it was run: as §2
[26] = Drug distribution in kidney of CB17:SCID mouse xenografted with human VCaP cells at 20 mg/kg, po measured at 24 hrs by LCMS analysis; assay type: ADME, organism-based; conditions: read-out: Drug uptake; how it was run: as §2
[27] = Potency index, ratio of ARV-110 IC50 to compound IC50 for reduction in AR degradation human MDA-PCa-2b cells after 24 hrs by Western blot analysis relative to control; assay type: functional
[28] = Drug distribution in CB17:SCID mouse xenografted with human VCaP cells assessed as liver to plasma ratio at 20 mg/kg, po measured at 24 hrs by LCMS analysis; assay type: ADME, organism-based; how it was run: as §2
[29] = target: T1, Protein cereblon/Androgen receptor; assay: Protac activity at CRBN/AR in human VCaP cells assessed as reduction in AR protein level at 100 nM after 3 hrs in presence of thalidomide by Western blot analysis

T1 sequence (P10275 whole entry, looked up): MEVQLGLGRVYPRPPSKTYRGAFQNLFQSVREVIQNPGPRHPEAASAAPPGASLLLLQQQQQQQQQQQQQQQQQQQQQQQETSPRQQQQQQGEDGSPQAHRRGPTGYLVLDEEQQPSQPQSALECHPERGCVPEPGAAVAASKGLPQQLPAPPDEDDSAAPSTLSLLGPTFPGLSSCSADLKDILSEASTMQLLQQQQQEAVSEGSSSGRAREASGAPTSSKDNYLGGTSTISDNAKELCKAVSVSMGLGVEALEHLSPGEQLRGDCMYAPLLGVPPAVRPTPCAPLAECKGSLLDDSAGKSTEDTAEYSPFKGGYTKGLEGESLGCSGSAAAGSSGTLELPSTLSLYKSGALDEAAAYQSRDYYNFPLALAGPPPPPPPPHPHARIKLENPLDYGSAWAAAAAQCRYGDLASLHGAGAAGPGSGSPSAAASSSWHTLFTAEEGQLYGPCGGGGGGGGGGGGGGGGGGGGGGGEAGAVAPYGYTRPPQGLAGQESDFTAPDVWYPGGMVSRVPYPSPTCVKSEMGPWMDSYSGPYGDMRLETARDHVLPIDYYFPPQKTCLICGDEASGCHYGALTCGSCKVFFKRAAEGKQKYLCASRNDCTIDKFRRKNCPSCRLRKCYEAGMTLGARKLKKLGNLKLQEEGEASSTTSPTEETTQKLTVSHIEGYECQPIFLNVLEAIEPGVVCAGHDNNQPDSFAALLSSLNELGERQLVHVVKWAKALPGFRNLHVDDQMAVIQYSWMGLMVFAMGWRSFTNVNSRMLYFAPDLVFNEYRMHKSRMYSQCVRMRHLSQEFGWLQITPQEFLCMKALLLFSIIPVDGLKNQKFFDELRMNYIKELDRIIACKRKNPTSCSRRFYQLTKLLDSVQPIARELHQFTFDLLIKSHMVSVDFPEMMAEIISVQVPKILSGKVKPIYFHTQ
T1 sequence (Q96SW2 whole entry, looked up): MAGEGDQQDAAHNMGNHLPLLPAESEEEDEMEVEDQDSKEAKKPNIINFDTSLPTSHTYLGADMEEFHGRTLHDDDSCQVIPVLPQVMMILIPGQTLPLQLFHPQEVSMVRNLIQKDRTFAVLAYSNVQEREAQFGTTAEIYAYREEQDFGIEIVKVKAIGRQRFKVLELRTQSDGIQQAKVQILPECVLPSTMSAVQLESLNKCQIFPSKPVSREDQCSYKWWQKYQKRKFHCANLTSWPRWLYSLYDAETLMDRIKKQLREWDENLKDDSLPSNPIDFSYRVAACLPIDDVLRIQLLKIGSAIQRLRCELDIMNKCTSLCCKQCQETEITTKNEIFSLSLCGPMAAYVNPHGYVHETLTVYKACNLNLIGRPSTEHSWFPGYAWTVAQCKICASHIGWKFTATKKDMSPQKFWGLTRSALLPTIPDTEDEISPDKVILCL
Chain of Voltage-gated inwardly rectifying potassium channel KCNH2 (Q12809 whole entry): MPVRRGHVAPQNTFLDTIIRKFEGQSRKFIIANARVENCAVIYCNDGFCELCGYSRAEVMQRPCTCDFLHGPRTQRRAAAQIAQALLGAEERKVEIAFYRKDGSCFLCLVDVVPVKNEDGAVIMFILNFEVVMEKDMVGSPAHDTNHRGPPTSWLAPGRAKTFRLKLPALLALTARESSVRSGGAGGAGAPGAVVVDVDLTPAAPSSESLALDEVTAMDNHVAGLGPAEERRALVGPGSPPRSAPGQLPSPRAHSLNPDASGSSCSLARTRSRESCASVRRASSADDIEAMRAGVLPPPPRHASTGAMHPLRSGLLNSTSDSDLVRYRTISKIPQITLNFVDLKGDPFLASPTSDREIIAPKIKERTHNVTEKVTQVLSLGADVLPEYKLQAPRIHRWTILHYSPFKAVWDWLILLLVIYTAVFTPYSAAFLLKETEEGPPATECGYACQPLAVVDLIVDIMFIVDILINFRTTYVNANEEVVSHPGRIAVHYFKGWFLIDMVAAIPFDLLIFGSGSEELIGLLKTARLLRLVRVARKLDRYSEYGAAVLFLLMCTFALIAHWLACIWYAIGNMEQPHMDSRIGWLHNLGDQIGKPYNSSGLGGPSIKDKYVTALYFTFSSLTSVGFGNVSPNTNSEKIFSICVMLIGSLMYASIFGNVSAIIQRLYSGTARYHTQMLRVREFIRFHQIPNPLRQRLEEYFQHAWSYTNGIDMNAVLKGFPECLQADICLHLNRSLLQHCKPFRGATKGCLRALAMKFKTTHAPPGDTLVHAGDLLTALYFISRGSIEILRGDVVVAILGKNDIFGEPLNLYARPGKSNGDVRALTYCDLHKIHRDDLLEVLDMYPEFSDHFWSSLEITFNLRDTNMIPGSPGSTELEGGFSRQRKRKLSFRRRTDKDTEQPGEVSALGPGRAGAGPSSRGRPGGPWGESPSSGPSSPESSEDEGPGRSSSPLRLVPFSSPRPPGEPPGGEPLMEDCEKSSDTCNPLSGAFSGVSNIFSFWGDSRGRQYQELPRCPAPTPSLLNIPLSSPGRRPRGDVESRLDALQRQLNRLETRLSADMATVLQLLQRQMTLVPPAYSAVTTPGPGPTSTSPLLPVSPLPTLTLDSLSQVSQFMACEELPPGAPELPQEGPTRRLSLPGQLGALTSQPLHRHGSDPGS

CN(c1ccc(C#N)c(Cl)c1)[C@H]1CC[C@H](NC(=O)c2ccc(N3CCN(C4CN(c5ccc6c(c5)C(=O)N(C5CCC(=O)NC5=O)C6=O)C4)CC3)cc2)CC1 (some centres undefined)
inhibition [1]: > 80%
inhibition in vivo at 40 mg/kg [2]: 65.9%
inhibition in vivo at 10 mg/kg [3]: 54.9%
Kp at 1 h [4]: 0.4
concentration at 1 h [5]: 47 ng/g
inhibition (INH) [6]: Not Active
Kp at 1 h [7]: 3
Kp at 6 h [8]: 1.5
Emax [9]: > 95%
Activity [10]: inactive
concentration at 24 h [11]: 107 ng/g
concentration at 1 h [12]: 2640 ng/g
Ratio [13]: 30
Kp at 1 h [14]: 37.7
concentration at 6 h [15]: 339 ng/g
Kp at 6 h [16]: 2.5
concentration at 1 h [17]: 70 ng/mL
concentration at 24 h [18]: 6870 ng/g
IC50 [19]: 1.5 nM
Kp at 24 h [20]: 0.5
Activity [21]: inactive
concentration at 6 h [22]: 661 ng/g
inhibition [23]: > 80%
concentration at 6 h [24]: 201 ng/g
Kp at 24 h [25]: 3.2
concentration at 24 h [26]: 366 ng/g
Ratio [27]: 1000
Kp at 24 h [28]: 32.1
Activity [29]: inactive
